Results taken from ChEMBL document CHEMBL1629494, “New amino acid esters of salicylanilides active against MDR-TB and other microbes” (Eur J Med Chem, 2010).
Converted amounts (≈) assume the structure as drawn.

Legend:
[1] = system: Enterococcus sp.; assay: Antibacterial activity against Enterococcus sp. J14365/08 after 24 hrs by broth microdilution method; type: functional; details: J14365/08, 24 h
Method in brief: (§1)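 Broth microdilution following […], with twofold compound dilutions in Mueller-Hinton bouillon. Incubated 24 and 48 h at 35 °C in the dark in a humid atmosphere. MIC (IC80) was taken as ≥80% growth reduction versus control, read visually and photometrically.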

[2] = system: Klebsiella pneumoniae; assay: Antibacterial activity against Klebsiella pneumoniae D11750/08 after 24 hrs by broth microdilution method; type: functional; details: D11750/08, 24 h; method in brief: as §1
[3] = system: PBMC; assay: Cytotoxicity against human PBMC after 24 hrs by MTT assay; type: cell-based
Method in brief: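 Human peripheral blood mononuclear cells in RPMI-1640 with 10% fetal calf serum, 2 mM L-glutamine and gentamicin, 37 °C, 5% CO2. Seeded at 1.5–2.0 × 10⁵ cells/well. After 24 h, treated overnight in serum-free medium. Viability by MTT (2 mg/mL, 4 h); formazan dissolved in DMSO; OD540 minus OD620. Cytotoxicity % = [1 − OD treated/OD control] × 100; IC50 from dose-response curves. Four parallels, two independent experiments.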

[4] = system: Pichia kudriavzevii; assay: Antifungal activity against Candida krusei E28 after 24 hrs by broth microdilution method; type: functional; details: E28, 24 h
[5] = Lipophilicity, log P of the compound; type: physicochemical; details: octanol/water
[6] = system: Staphylococcus epidermidis; assay: Antibacterial activity against Staphylococcus epidermidis H6966/08 after 24 hrs by broth microdilution method; type: functional; details: H6966/08, 24 h; method in brief: as §1
[7] = system: Mycobacterium kansasii; assay: Antimycobacterial activity against Mycobacterium kansasii 6509/96 after 7 days by micromethod; type: functional; details: 6509/96, 168 h
Method in brief: (§2)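 Micromethod in Sula semisynthetic medium, with compounds added as DMSO solutions at 1000, 500, 250, 125, 62, 32, 16, 8, 4, 2, 1, 0.5, 0.25. Inoculum dilutions: H37Rv 10^-3; M. avium 330/88 10^-5; M. kansasii 235/80 10^-4; M. kansasii 6509/96 10^-5. Incubated at 37 °C, read at 14 and 21 days, and at 7 days for M. kansasii. MIC was the lowest concentration inhibiting growth.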

[8] = system: Mycobacterium avium; assay: Antimycobacterial activity against Mycobacterium avium; type: functional
[9] = system: Trichophyton mentagrophytes; assay: Antifungal activity against Trichophyton mentagrophytes after 48 hrs by broth microdilution method; type: functional
[10] = system: Aspergillus fumigatus; assay: Antifungal activity against Aspergillus fumigatus 231 after 24 hrs by broth microdilution method; type: functional; details: Aspergillus fumigatus, 231, 24 h
[11] = system: Pichia kudriavzevii; assay: Antifungal activity against Candida krusei E28 after 48 hrs by broth microdilution method; type: functional; details: E28, 48 h
[12] = system: Mycobacterium avium; assay: Antimycobacterial activity against multidrug-resistant Mycobacterium avium 330/88 after 14 days by micromethod; type: functional; details: 330/88, 336 h; method in brief: as §2
[13] = system: Mycobacterium kansasii; assay: Antimycobacterial activity against Mycobacterium kansasii 235/80 after 21 days by micromethod; type: functional; details: 235/80, 504 h; method in brief: as §2
[14] = system: Candida albicans; assay: Antifungal activity against Candida albicans ATCC 44859 after 48 hrs by broth microdilution method; type: functional; details: ATCC 44859, 48 h
[15] = system: Staphylococcus epidermidis; assay: Antibacterial activity against Staphylococcus epidermidis H6966/08 after 48 hrs by broth microdilution method; type: functional; details: H6966/08, 48 h; method in brief: as §1
[16] = system: Staphylococcus aureus; assay: Antibacterial activity against methicillin-resistant Staphylococcus aureus H5996/08 after 48 hrs by broth microdilution method; type: functional; details: H5996/08, 48 h; method in brief: as §1
[17] = system: Trichosporon beigelii; assay: Antifungal activity against Trichosporon beigelii 1188 after 24 hrs by broth microdilution method; type: functional; details: Trichosporon beigelii, 1188, 24 h
[18] = system: Mycobacterium tuberculosis; assay: Antimycobacterial activity against drug-sensitive Mycobacterium tuberculosis; type: functional
[19] = system: Aspergillus fumigatus; assay: Antifungal activity against Aspergillus fumigatus 231 after 48 hrs by broth microdilution method; type: functional; details: Aspergillus fumigatus, 231, 48 h
[20] = system: Mycobacterium kansasii; assay: Antimycobacterial activity against Mycobacterium kansasii 6509/96 after 21 days by micromethod; type: functional; details: 6509/96, 504 h; method in brief: as §2
[21] = system: Staphylococcus aureus; assay: Antibacterial activity against Staphylococcus aureus CCM 4516/08 after 24 hrs by broth microdilution method; type: functional; details: CCM 4516/08, 24 h; method in brief: as §1
[22] = system: Candida tropicalis; assay: Antifungal activity against Candida tropicalis 156 after 48 hrs by broth microdilution method; type: functional; details: Candida tropicalis, 156, 48 h
[23] = system: Staphylococcus aureus; assay: Antibacterial activity against methicillin-resistant Staphylococcus aureus H5996/08 after 24 hrs by broth microdilution method; type: functional; details: H5996/08, 24 h; method in brief: as §1
[24] = system: Trichosporon beigelii; assay: Antifungal activity against Trichosporon beigelii 1188 after 48 hrs by broth microdilution method; type: functional; details: Trichosporon beigelii, 1188, 48 h
[25] = system: Candida tropicalis; assay: Antifungal activity against Candida tropicalis 156 after 24 hrs by broth microdilution method; type: functional; details: Candida tropicalis, 156, 24 h
[26] = system: Staphylococcus aureus; assay: Antibacterial activity against Staphylococcus aureus CCM 4516/08 after 48 hrs by broth microdilution method; type: functional; details: CCM 4516/08, 48 h; method in brief: as §1
[27] = system: Escherichia coli; assay: Antibacterial activity against Escherichia coli CCM 4517 after 48 hrs by broth microdilution method; type: functional; details: CCM 4517, 48 h; method in brief: as §1
[28] = system: Escherichia coli; assay: Antibacterial activity against Escherichia coli CCM 4517 after 24 hrs by broth microdilution method; type: functional; details: CCM 4517, 24 h; method in brief: as §1
[29] = system: Mycobacterium kansasii; assay: Antimycobacterial activity against Mycobacterium kansasii 235/80 after 7 days by micromethod; type: functional; details: 235/80, 168 h; method in brief: as §2
[30] = system: Nakaseomyces glabratus; assay: Antifungal activity against Candida glabrata 20/I after 48 hrs by broth microdilution method; type: functional
[31] = Selectivity index, ratio of IC50 for human PBMC to MIC for Mycobacterium tuberculosis H37Rv 331/88 after 14 days; type: functional
Method in brief: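 SI = PBMC IC50 (MTT cytotoxicity) divided by the MIC against the named M. tuberculosis strain. MIC taken after 14 days of incubation at 37 °C by the micromethod.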

[32] = system: Mycobacterium avium; assay: Antimycobacterial activity against multidrug-resistant Mycobacterium avium 330/88 after 21 days by micromethod; type: functional; details: 330/88, 504 h; method in brief: as §2
[33] = system: Lichtheimia corymbifera; assay: Antifungal activity against Absidia corymbifera 272 after 48 hrs by broth microdilution method; type: functional; details: Lichtheimia corymbifera, 272, 48 h
[34] = system: Candida albicans; assay: Antifungal activity against Candida albicans ATCC 44859 after 24 hrs by broth microdilution method; type: functional; details: ATCC 44859, 24 h
[35] = system: Lichtheimia corymbifera; assay: Antifungal activity against Absidia corymbifera 272 after 24 hrs by broth microdilution method; type: functional; details: Lichtheimia corymbifera, 272, 24 h
[36] = system: Mycobacterium kansasii; assay: Antimycobacterial activity against Mycobacterium kansasii 6509/96 after 14 days by micromethod; type: functional; details: 6509/96, 336 h; method in brief: as §2
[37] = system: Nakaseomyces glabratus; assay: Antifungal activity against Candida glabrata 20/I after 24 hrs by broth microdilution method; type: functional
[38] = system: Trichophyton mentagrophytes; assay: Antifungal activity against Trichophyton mentagrophytes after 24 hrs by broth microdilution method; type: functional
[39] = system: Mycobacterium kansasii; assay: Antimycobacterial activity against Mycobacterium kansasii 235/80 after 14 days by micromethod; type: functional; details: 235/80, 336 h; method in brief: as §2
[40] = system: Klebsiella pneumoniae; assay: Antibacterial activity against Klebsiella pneumoniae D11750/08 after 48 hrs by broth microdilution method; type: functional; details: D11750/08, 48 h; method in brief: as §1
[41] = system: Mycobacterium kansasii; assay: Antimycobacterial activity against Mycobacterium kansasii; type: functional
[42] = system: Mycobacterium tuberculosis; assay: Antimycobacterial activity against Mycobacterium tuberculosis H37Rv 331/88 after 14 days by micromethod; type: functional; details: H37Rv 331/88, 336 h; method in brief: as §2
[43] = system: Enterococcus sp.; assay: Antibacterial activity against Enterococcus sp. J14365/08 after 48 hrs by broth microdilution method; type: functional; details: J14365/08, 48 h; method in brief: as §1
[44] = system: Mycobacterium tuberculosis; assay: Antimycobacterial activity against Mycobacterium tuberculosis H37Rv 331/88 after 21 days by micromethod; type: functional; details: H37Rv 331/88, 504 h; method in brief: as §2

Q: For CC(=O)N[C@@H](Cc1ccccc1)C(=O)Oc1ccc(Cl)cc1C(=O)Nc1ccc(C(F)(F)F)cc1, which MIC [1] is on record?
A: The MIC was 31.2 µM (≈ 15.8 µg/mL).

Q: And the MIC [2]?
A: Its MIC is over 125 µM.

Q: What about the IC50 [3] of the same compound?
A: The IC50 was 12.2 µM.

Q: And the MIC [4]?
A: The MIC was 125 µM (≈ 63.1 µg/mL).

Q: And the logP [5]?
A: The logP was 4.92.

Q: And the MIC [6]?
A: The MIC was 0.98 µM (≈ 0.495 µg/mL).

Q: And the MIC [7]?
A: Its MIC is 1 µM (≈ 0.505 µg/mL).

Q: And the MIC [8]?
A: The MIC was 1 µM (≈ 0.505 µg/mL).

Q: And the MIC [9]?
A: Its MIC is over 125 µM.

Q: What about the MIC [10] of the same compound?
A: The MIC was 125 µM (≈ 63.1 µg/mL).

Q: And the MIC [11]?
A: Its MIC is over 125 µM.

Q: And the MIC [12]?
A: The MIC was 4 µM (≈ 2.02 µg/mL).

Q: What about the MIC [13] of the same compound?
A: Its MIC is 2 µM (≈ 1.01 µg/mL).

Q: And the MIC [14]?
A: Its MIC is over 125 µM.

Q: What about the MIC [15] of the same compound?
A: The MIC was 3.9 µM (≈ 1.97 µg/mL).

Q: And the MIC [16]?
A: Its MIC is 7.81 µM (≈ 3.94 µg/mL).

Q: And the MIC [17]?
A: Its MIC is 125 µM (≈ 63.1 µg/mL).

Q: And the MIC [18]?
A: The MIC was 1 µM (≈ 0.505 µg/mL).

Q: And the MIC [19]?
A: Its MIC is over 125 µM.

Q: What about the MIC [20] of the same compound?
A: The MIC was 2 µM (≈ 1.01 µg/mL).

Q: What about the MIC [21] of the same compound?
A: The MIC was 0.98 µM (≈ 0.495 µg/mL).

Q: What about the MIC [22] of the same compound?
A: The MIC was over 125 µM.

Q: And the MIC [23]?
A: Its MIC is 0.98 µM (≈ 0.495 µg/mL).

Q: What about the MIC [24] of the same compound?
A: The MIC was over 125 µM.

Q: And the MIC [25]?
A: The MIC was over 125 µM.

Q: And the MIC [26]?
A: Its MIC is 1.95 µM (≈ 0.985 µg/mL).

Q: What about the MIC [27] of the same compound?
A: The MIC was over 125 µM.

Q: And the MIC [28]?
A: Its MIC is over 125 µM.

Q: What about the MIC [29] of the same compound?
A: Its MIC is 0.5 µM (≈ 0.252 µg/mL).

Q: And the MIC [30]?
A: The MIC was over 125 µM.

Q: What about the “Selectivity Index” value [31] of the same compound?
A: The value was 48.8.

Q: What about the MIC [32] of the same compound?
A: The MIC was 4 µM (≈ 2.02 µg/mL).

Q: What about the MIC [33] of the same compound?
A: The MIC was over 125 µM.

Q: What about the MIC [34] of the same compound?
A: The MIC was over 125 µM.

Q: What about the MIC [35] of the same compound?
A: Its MIC is over 125 µM.

Q: And the MIC [36]?
A: Its MIC is 2 µM (≈ 1.01 µg/mL).

Q: And the MIC [37]?
A: The MIC was over 125 µM.

Q: What about the MIC [38] of the same compound?
A: Its MIC is 62.5 µM (≈ 31.6 µg/mL).

Q: And the MIC [39]?
A: The MIC was 1 µM (≈ 0.505 µg/mL).

Q: What about the MIC [40] of the same compound?
A: Its MIC is over 125 µM.

Q: And the MIC [41]?
A: The MIC was 1 µM (≈ 0.505 µg/mL).

Q: What about the MIC [42] of the same compound?
A: The MIC was 0.25 µM (≈ 0.126 µg/mL).

Q: What about the MIC [43] of the same compound?
A: The MIC was over 125 µM.

Q: And the MIC [44]?
A: Its MIC is 0.5 µM (≈ 0.252 µg/mL).
